Screening results as filed in PubChem BioAssay.
Most compounds without a hit are left out; they make up all but 4.6% or so of the library.
NALP3 yeast inh: NALP3 inflammasome inhibitors in reconstituted yeast, primary screen, luminescence, uHTS; Yeast reconstituted NLRP3/ASC/caspase-1, beta-gal luminescence, 24 h; inhibition, % at 10 µM; 0.39% of 330,000 active; AID 2825, 2010;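 active = inhibition of 50% or more; inactive = inhibition below 50%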;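 note: plate controls were induced DMSO wells for no effect and uninduced yeast grown without galactose for full effect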
PolyA inhibitor: polyadenylation inhibitors in yeast reporter cells, primary screen, luminescence, S. cerevisiae. S. cerevisiae SKY197-pL101 polyadenylation reporter, beta-gal luminescence; efflux-impaired pdr1/pdr3 knockout yeast; score 100 = 6 SD above DMSO. activity score, % at 12 µM. 0.02% of 300,000 active. AID 1875, 2009;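 active = lowest replicate activity score at least 50, where 100 means six control SD above control mean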;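 note: yeast exposed to compound for 9 h at 30 °C; higher score means more reporter readthrough which indicates perturbed polyadenylation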
NALP1 inh: NALP1 inflammasome inhibitors in reconstituted yeast, colorimetric, S. cerevisiae, triplicate retest | S. cerevisiae NALP1/ASC/caspase-1 growth, X-gal OD620, 72 h | inhibition, % at 10 µM | 0.61% of 280,000 active; in the data active = inhibition mostly above about 24%, no sharp cut-off; inactive = mostly below about 32%
Arr AP2 block: inhibitors of beta-arrestin/AP2 binding, primary screen, biochemical, GPCR trafficking, flow cytometry. 0.31% of 340,000 active. inhibition, % at 10 µM. AID 504490, 2011. FITC-arrestin peptide / GST-AP2 beads; AP2 beta2 appendage carries R879A mutation;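 active = inhibition above a set limit, near 3 SD of compounds lacking own fluorescence, cut at about 54% in these data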;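 note: plate controls were DMSO wells for no effect and 5 µM unlabelled arrestin peptide for full effect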
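Material – AP2 appendage R879A on GSH beads · Buffer or medium – PBS with 0.05% Tween 20 and 0.1% BSA · Probe or stimulus – fluorescein-tagged arrestin peptide at 50 nM final · Incubation – compound with beads 12 min RT, then probe 1 h RT · Detection – high-throughput flow cytometry of beads, ex 488, em 535 nm · Evaluation – percent response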
ALR H2O2 inh: inhibitors of human ALR sulfhydryl oxidase, primary screen, biochemical, H2O2 detection, HRP-luminol luminescence, single point; purified ALR, DTT oxidation; inhibition, % (no concentration beside the values); 3.8% of 290,000 active; FAD-linked sulfhydryl oxidase ALR (Homo sapiens), P55789;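 active = mean replicate inhibition above about 79%, with every replicate also reaching it, limit read from the data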
DSG3 Ab inh: inhibitors of pemphigus antibody binding to DSG3, primary screen, biochemical, bead-based, flow cytometry, scFv-GFP. Desmoglein-3 (Homo sapiens), P32926. DSG3-coupled beads, scFv-anti-DSG3-GFP binding; stronger effect = lower value. binding (percent of control), % at 10 µM. 0.48% of 310,000 active. AID 588358, 2011;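 active = binding more than 3 SD below its plate's average and above zero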;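 note: hits lower antibody fragment binding to DSG3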
Target sequence (P32926 whole entry, looked up, the tested form may be a part): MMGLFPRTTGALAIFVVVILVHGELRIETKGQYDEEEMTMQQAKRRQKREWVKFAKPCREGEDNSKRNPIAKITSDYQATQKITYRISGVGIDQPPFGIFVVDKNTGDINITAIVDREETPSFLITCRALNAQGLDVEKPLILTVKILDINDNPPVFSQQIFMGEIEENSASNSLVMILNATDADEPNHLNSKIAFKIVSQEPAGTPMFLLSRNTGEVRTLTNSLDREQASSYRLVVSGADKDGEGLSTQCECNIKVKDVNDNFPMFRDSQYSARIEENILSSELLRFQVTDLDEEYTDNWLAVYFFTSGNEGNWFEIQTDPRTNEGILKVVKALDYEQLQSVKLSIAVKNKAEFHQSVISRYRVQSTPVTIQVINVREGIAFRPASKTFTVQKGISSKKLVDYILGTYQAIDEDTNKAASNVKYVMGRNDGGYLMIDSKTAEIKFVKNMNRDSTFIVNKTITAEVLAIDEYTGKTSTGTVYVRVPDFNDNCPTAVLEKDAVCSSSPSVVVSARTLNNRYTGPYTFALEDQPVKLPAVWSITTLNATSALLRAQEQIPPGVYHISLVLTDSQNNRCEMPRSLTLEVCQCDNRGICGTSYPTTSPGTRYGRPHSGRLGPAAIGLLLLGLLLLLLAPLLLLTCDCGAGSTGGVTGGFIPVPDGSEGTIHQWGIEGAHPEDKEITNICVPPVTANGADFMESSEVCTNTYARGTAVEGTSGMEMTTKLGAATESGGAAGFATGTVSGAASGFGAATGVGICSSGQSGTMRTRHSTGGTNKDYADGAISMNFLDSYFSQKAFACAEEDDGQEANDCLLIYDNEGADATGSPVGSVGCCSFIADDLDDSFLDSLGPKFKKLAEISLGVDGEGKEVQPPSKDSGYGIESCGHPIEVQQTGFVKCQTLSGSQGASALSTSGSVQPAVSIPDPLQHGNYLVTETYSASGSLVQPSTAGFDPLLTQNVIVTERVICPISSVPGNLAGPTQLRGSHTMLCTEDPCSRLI
An asterisk follows results filed as active.

`CCOC(=O)CSc1nc2sc3c(c2c(=O)n1-c1ccc(OCC)cc1)CCN(C)C3` gave NALP3 yeast inh 4, PolyA inhibitor 18, NALP1 inh -35, Arr AP2 block 9, ALR H2O2 inh 94* and DSG3 Ab inh 116.
Screening O=C(CN1CCN(C(=O)c2ccc(-c3nc4ccccc4s3)o2)CC1)Nc1ccccc1Cl returned NALP3 yeast inh 18, Arr AP2 block 41 and DSG3 Ab inh 102.
COc1ccc(CCNC(=O)CSc2nc3[nH]ncc3c(=O)n2-c2ccccc2OC)cc1OC was read as NALP3 yeast inh -2, PolyA inhibitor -5, NALP1 inh 35*, Arr AP2 block 3, ALR H2O2 inh -28 and DSG3 Ab inh 102.
`COCC(=O)Nc1nnc(-c2ccc(C(C)(C)C)cc2)s1` gave NALP3 yeast inh 21, PolyA inhibitor -13, NALP1 inh 2, Arr AP2 block -43, ALR H2O2 inh 7 and DSG3 Ab inh 104.
`COc1ccc(N2CC(C(=O)OCC(=O)c3ccc(C)cc3)CC2=O)cc1` (configuration not stated) gave NALP3 yeast inh 1, PolyA inhibitor 0, NALP1 inh 27*, Arr AP2 block 6, ALR H2O2 inh 1 and DSG3 Ab inh 107.
For CCC(Oc1ccccc1)C(=O)Nc1ccccc1N1CCCC1 (configuration not stated) the results were NALP3 yeast inh 12, PolyA inhibitor 10, NALP1 inh 1, Arr AP2 block 3, ALR H2O2 inh 32 and DSG3 Ab inh 105.
`CCOc1ccc(CC(=O)N2CCN=C2SCc2ccc([N+](=O)[O-])cc2)cc1` gave NALP3 yeast inh 2, PolyA inhibitor -9, NALP1 inh -14, Arr AP2 block 19 and ALR H2O2 inh 99*.
`O=S(=O)(c1ccc(N2CCC(c3ccc(Cl)cc3)=N2)cc1)N(CCO)CCO` gave NALP3 yeast inh 4, PolyA inhibitor 7, NALP1 inh 8, Arr AP2 block 23, ALR H2O2 inh 98* and DSG3 Ab inh 101.
NCCCCCc1nnc(SCc2ccc(Cl)cc2Cl)o1 was read as NALP3 yeast inh 31, PolyA inhibitor 4, NALP1 inh 20, Arr AP2 block 7, ALR H2O2 inh 99* and DSG3 Ab inh 108.
CC(C)(C)c1cc(-c2n[nH]c(=S)n2-c2ccccc2F)n[nH]1 was read as NALP3 yeast inh 24, PolyA inhibitor -7, Arr AP2 block -7, ALR H2O2 inh 91* and DSG3 Ab inh 110.
OCC1(Cc2ccc(Cl)cc2)CCN(Cc2ccccc2F)CC1 was read as NALP3 yeast inh 10, PolyA inhibitor 8, NALP1 inh 2, Arr AP2 block -2, ALR H2O2 inh -5 and DSG3 Ab inh 110.
CC1CCC2(CC1)NC(=O)N(NC(=O)C1CCN(C(=O)c3ccc(Cl)cc3)CC1)C2=O (configuration not stated) was read as NALP3 yeast inh 3, Arr AP2 block 2 and DSG3 Ab inh 89.
`Cc1ccccc1NC(=O)COC(=O)c1ccc(S(=O)(=O)N2CCCC2)cc1` gave NALP3 yeast inh 4, Arr AP2 block 10, ALR H2O2 inh -32 and DSG3 Ab inh 97.
Screening CCCCN1C(=O)CCC(C(=O)O)C1c1ccc([N+](=O)[O-])cc1 (configuration not stated) returned NALP3 yeast inh 23, PolyA inhibitor -3, NALP1 inh 9, Arr AP2 block 32, ALR H2O2 inh -6 and DSG3 Ab inh 92.
NCCCCCc1nnc(SCc2cccc(Cl)c2)o1 was read as NALP3 yeast inh 21, PolyA inhibitor -1, NALP1 inh 2, Arr AP2 block 1, ALR H2O2 inh -9 and DSG3 Ab inh 99.
O=C(NC1CCCCC1)c1cc(C2CC2)nn1-c1ccccc1 was read as NALP3 yeast inh 15, Arr AP2 block -9 and DSG3 Ab inh 109.
CC(=O)Nc1ccc(SCC(=O)c2cc(C)n(-c3ccccc3)c2C)cc1 was read as NALP3 yeast inh 2, PolyA inhibitor 14, NALP1 inh 28, Arr AP2 block -2, ALR H2O2 inh 99* and DSG3 Ab inh 96.
